Reference: ChEMBL document CHEMBL1122226, “6-Aryl-4,5-dihydro-3(2H)-pyridazinones. A new class of compounds with platelet aggregation inhibiting and hypotensive activities” (J Med Chem, 1983)
Converted amounts (≈) assume the structure as drawn.

Key:
[1] = In vitro inhibition of collagen induced aggregation of human plateles and the ratio of ED33 to EC50 was reported; assay type: functional
Method in brief: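 Ratio of oral ED33 (male Sprague-Dawley rats, 3 per dose, blood taken 1 h post-dose, collagen-triggered aggregation) to in vitro EC50 (human citrated platelet-rich plasma, 10 min room-temperature preincubation in 1% Me2SO, collagen 0.02 mg/mL final, regression-derived).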

[2] = tested on: Rattus norvegicus; assay: In vitro hypotensive activity in anesthetized rats after intraperitoneal administration.; assay type: functional; settings: ip, in the assay text read “In vivo” for “In vitro”
Method in brief: (§1)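 Male Sprague-Dawley rats, 230-280 g, urethane-anesthetized (ip); carotid arterial pressure recorded continuously by pressure transducer. Compounds given ip at 2 mL/kg. ED20, dose lowering mean carotid pressure by 20%, from log dose–effect regression; dihydralazine as reference.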

[3] = species on record: Rattus norvegicus; assay: Relative activity in rats based on acetylsalicylic acid; assay type: functional
[4] = species on record: Homo sapiens; assay: In vitro inhibition of collagen-induced human platelet aggregation.; assay type: functional, organism-based
Method in brief: (§2)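 Human venous blood citrated with 10% v/v sodium citrate (3.8%); platelet-rich plasma spun at 300g, 10 min, 4 °C, used within 2 h. Compound in Me2SO (1% final) preincubated 10 min at room temperature; aggregation triggered by collagen 0.02 mg/mL final or ADP 0.85 μg/mL final; maximum rate read in Born aggregometer. EC50 from log dose–effect regression with 95% confidence limits.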

[5] = species on record: Homo sapiens; assay: Relative activity (compared to acetylsalicylic acid) for in vitro inhibition of collagen-induced human platelet aggregation; assay type: functional
[6] = tested on: Rattus norvegicus; assay: Ex vivo inhibition of collagen-induced rat platelet aggregation after peroral administration; assay type: functional; settings: po
Method in brief: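 Male Sprague-Dawley rats, 200-250 g, dosed orally, three rats per dose. Blood drawn by heart puncture under ether 1 h post-dose; platelet-rich plasma prepared by centrifugation; aggregation induced with collagen 0.02 mg/mL final, maximum rate read in Born aggregometer.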

[7] = species on record: Homo sapiens; assay: In vitro inhibition of ADP-induced human platelet aggregation; assay type: functional; method in brief: as §2
[8] = tested on: Rattus norvegicus; assay: Activity relative to dihydralazine for in vitro hypotensive activity in anesthetized rats; assay type: functional; settings: in the assay text read “in vivo” for “in vitro”; method in brief: as §1
[9] = tested on: Rattus norvegicus; assay: In vivo hypotensive activity in anesthetized rats after intravenous administration.

Structure (SMILES)	Ratio [1]	ED20 [2]	Relative activity [3]	EC50 ([4]; Homo sapiens, read-out: EC50)	Relative activity [5]	ED33 [6]	EC50 ([7]; Homo sapiens, read-out: EC50)	Relative activity [8]	EC50 [4]	ED20 [9]	EC50 [7]
CCC(Cl)C(=O)Nc1ccc(C2=NNC(=O)CC2C)cc1 (stereo unspecified)	9.6	0.65 mg/kg	353	0.069 µg/mL (≈ 0.224 µM)	7159	0.66 mg/kg	0.035 µg/mL (≈ 0.114 µM)	0.52	–	–	–
CC1CC(c2ccc(NC(=O)CCl)cc2)=NNC1=O (stereo unspecified)	–	> 1 mg/kg	–	6.31 µg/mL (≈ 22.6 µM)	78	–	21.9 µg/mL (≈ 78.3 µM)	<0.34	–	–	–
CN1N=C(c2ccc(N)cc2)CCC1=O	–	> 1 mg/kg	–	> 46.4 µg/mL	<11	–	> 46.4 µg/mL	<0.34	–	–	–
COc1ccc2c(c1)c(CC(=O)O)c(C)n2C(=O)c1ccc(Cl)cc1 [INDOMETHACIN]	–	–	–	–	2.47	–	–	–	200 µg/mL (≈ 559 µM)	–	–
CC(Cl)C(=O)Nc1ccc(C2=NNC(=O)C(C)C2)cc1 (stereo unspecified)	–	> 1 mg/kg	–	33.8 µg/mL (≈ 115 µM)	15	–	32.9 µg/mL (≈ 112 µM)	<0.34	–	–	–
Nc1cccc(C2=NNC(=O)CC2)c1	–	> 1 mg/kg	–	> 46.4 µg/mL	<11	–	> 46.4 µg/mL	<0.34	–	–	–
CCCCC[C@H](O)/C=C/[C@@H]1[C@H]2C/C(=C/CCCC(=O)O)O[C@H]2C[C@H]1O [EPOPROSTENOL]	–	–	–	0.00165 µg/mL (≈ 0.00468 µM)	299394	–	0.0174 µg/mL (≈ 0.0494 µM)	–	–	0.00067 mg/kg	–
CCCC(=O)Nc1ccc(C2=NNC(=O)CC2)cc1	–	0.46 mg/kg	–	1.45 µg/mL (≈ 5.59 µM)	341	–	1.44 µg/mL (≈ 5.55 µM)	0.74	–	–	–
CC(=O)Nc1ccc(C2=NN(C)C(=O)CC2)cc1	–	1 mg/kg	–	> 46.4 µg/mL	<11	–	> 46.4 µg/mL	0.34	–	–	–
O=C1CCC(c2ccc(NC(=O)CCCCl)cc2)=NN1	–	> 1 mg/kg	–	> 46.4 µg/mL	<11	–	> 46.4 µg/mL	<0.34	–	–	–
CC(Cl)C(=O)Nc1ccc(C2=NNC(=O)CC2)cc1 (stereo unspecified)	82.7	0.53 mg/kg	10.3	0.28 µg/mL (≈ 1 µM)	1764	22.6 mg/kg	0.45 µg/mL (≈ 1.61 µM)	0.64	–	–	–
CCN(CC)CC(=O)Nc1ccc(C2=NNC(=O)CC2)cc1.Cl	–	> 1 mg/kg	–	~10 µg/mL	~49	–	~10 µg/mL	<0.34	–	–	–
O=C1CCC(c2ccc(NC(=O)CN3CCOCC3)cc2)=NN1	–	> 1 mg/kg	–	~21.5 µg/mL (≈ 68 µM)	~23	–	~46.4 µg/mL (≈ 147 µM)	<0.34	–	–	–
CCCCC(=O)Nc1ccc(C2=NNC(=O)CC2)cc1	–	1 mg/kg	–	3.34 µg/mL (≈ 12.2 µM)	148	–	2.64 µg/mL (≈ 9.66 µM)	0.34	–	–	–
C[N+]1(CC(=O)Nc2ccc(C3=NNC(=O)CC3)cc2)CCCC1.[Cl-]	–	> 1 mg/kg	–	> 46.4 µg/mL	<11	–	> 46.4 µg/mL	<0.34	–	–	–
C=CCNCC(=O)Nc1ccc(C2=NNC(=O)CC2)cc1.Cl	–	> 1 mg/kg	–	~4.64 µg/mL	~107	–	~21.5 µg/mL	<0.34	–	–	–
O=C1CCC(c2ccc(NC(=O)CCCl)cc2)=NN1	46.3	> 1 mg/kg	5.6	0.9 µg/mL (≈ 3.22 µM)	549	41.7 mg/kg	0.98 µg/mL (≈ 3.5 µM)	<0.34	–	–	–
CC1CC(=O)NN=C1c1ccc(NC(=O)C(C)(C)CBr)cc1 (stereo unspecified)	8	0.34 mg/kg	66.6	–	1123	3.5 mg/kg	0.5 µg/mL (≈ 1.37 µM)	0.99	–	–	–
CC1CC(c2ccc(N)cc2)=NNC1=O (stereo unspecified)	–	> 1 mg/kg	–	46.9 µg/mL (≈ 231 µM)	11	–	43.8 µg/mL (≈ 216 µM)	<0.34	–	–	–
CC(C)(CCl)C(=O)Nc1ccc(C2=NNC(=O)CC2)cc1	–	> 1 mg/kg	–	9.24 µg/mL (≈ 30 µM)	54	–	11.4 µg/mL (≈ 37 µM)	<0.34	–	–	–
CC1CC(=O)NN=C1c1ccc(NC(=O)CCCl)cc1 (stereo unspecified)	158	0.044 mg/kg	4.9	–	1647	47.5 mg/kg	0.16 µg/mL (≈ 0.545 µM)	7.68	–	–	–
CC1CC(=O)NN=C1c1ccc(NC(=O)C(C)(C)CCl)cc1 (stereo unspecified)	10.6	0.61 mg/kg	46.6	–	1051	5 mg/kg	0.28 µg/mL (≈ 0.87 µM)	0.55	–	–	–

Structure (SMILES)	Ratio [1]	ED20 [2]	Relative activity [3]	EC50 ([4]; Homo sapiens, read-out: EC50)	Relative activity [5]	ED33 [6]	EC50 ([7]; Homo sapiens, read-out: EC50)	Relative activity [8]	EC50 [4]	ED20 [9]	EC50 [7]
CC(Br)C(=O)Nc1ccc(C2=NNC(=O)CC2C)cc1 (stereo unspecified)	14.1	0.4 mg/kg	28.5	–	–	8.18 mg/kg	0.26 µg/mL (≈ 0.769 µM)	0.85	–	–	–
CC1CC(=O)NN=C1c1ccc(NC(=O)CCl)cc1 (stereo unspecified)	111	0.15 mg/kg	19.1	–	–	12.2 mg/kg	0.15 µg/mL (≈ 0.536 µM)	2.25	–	–	–
CC1CC(=O)NN=C1c1ccc(NC(=O)CCCCl)cc1 (stereo unspecified)	–	0.32 mg/kg	–	1.66 µg/mL (≈ 5.39 µM)	298	–	1.63 µg/mL (≈ 5.3 µM)	–	–	–	–
CC(Cl)CC(=O)Nc1ccc(C2=NNC(=O)CC2C)cc1 (stereo unspecified)	–	0.187 mg/kg	–	3.29 µg/mL (≈ 10.7 µM)	150	–	4.78 µg/mL (≈ 15.5 µM)	1.81	–	–	–
CN1N=C(c2ccc(NC(=O)CCl)cc2)CCC1=O	–	> 1 mg/kg	–	> 46.4 µg/mL	<11	–	> 46.4 µg/mL	<0.34	–	–	–
CCCNCC(=O)Nc1ccc(C2=NNC(=O)CC2)cc1.Cl	–	> 1 mg/kg	–	~10 µg/mL	~49	–	~46.4 µg/mL	<0.34	–	–	–
CC(Cl)C(=O)Nc1ccc(C2=NNC(=O)CC2C)cc1 (stereo unspecified) [AMIPIZONE]	20.3	0.0081 mg/kg	370	–	15936	0.63 mg/kg	0.099 µg/mL (≈ 0.337 µM)	41.7	–	–	–
N/N=c1\[nH][nH]/c(=N\N)c2ccccc12 [DIHYDRALAZINE]	–	0.34 mg/kg	–	–	3	–	–	1	149 µg/mL (≈ 783 µM)	–	310 µg/mL (≈ 1630 µM)
CCC(=O)Nc1ccc(C2=NNC(=O)CC2)cc1	56.3	0.06 mg/kg	5.6	0.74 µg/mL (≈ 3.02 µM)	668	41.6 mg/kg	0.64 µg/mL (≈ 2.61 µM)	5.63	–	–	–
Nc1ccc(C2=NNC(=O)CC2)cc1	–	0.18 mg/kg	–	14.8 µg/mL (≈ 78.2 µM)	33	–	46.4 µg/mL (≈ 245 µM)	1.88	–	–	–
CC(C)NCC(=O)Nc1ccc(C2=NNC(=O)CC2)cc1.Cl	–	> 1 mg/kg	–	~21.5 µg/mL	~23	–	~46.4 µg/mL	<0.34	–	–	–
CC1CC(=O)NN=C1c1ccc(NC(=O)C(C)(C)Br)cc1 (stereo unspecified)	3.9	2.93 mg/kg	66.8	–	–	3.49 mg/kg	0.33 µg/mL (≈ 0.937 µM)	0.12	–	–	–
CC(=O)Nc1ccc(C2=NNC(=O)C(C)C2)cc1 (stereo unspecified)	–	> 1 mg/kg	–	46.4 µg/mL (≈ 189 µM)	11	–	46.4 µg/mL (≈ 189 µM)	<0.34	–	–	–
CC(=O)Nc1cccc(C2=NNC(=O)CC2)c1	–	> 1 mg/kg	–	> 46.4 µg/mL	<11	–	> 46.4 µg/mL	<0.34	–	–	–
O=C1CCC(c2ccc(NC(=O)CCl)cc2)=NN1	62.8	0.37 mg/kg	14.8	–	1976	15.7 mg/kg	0.39 µg/mL (≈ 1.47 µM)	0.91	–	–	–
O=CNc1ccc(C2=NNC(=O)CC2)cc1	–	0.32 mg/kg	–	5.27 µg/mL (≈ 24.3 µM)	94	–	3.74 µg/mL (≈ 17.2 µM)	1.06	–	–	–
CCC(Cl)C(=O)Nc1ccc(C2=NNC(=O)CC2)cc1 (stereo unspecified)	–	0.37 mg/kg	–	3.16 µg/mL (≈ 10.8 µM)	156	–	1.47 µg/mL (≈ 5 µM)	0.91	–	–	–
CC(=O)Oc1ccccc1C(=O)O [ASPIRIN]	0.47	–	–	–	1	233 mg/kg	–	1	494 µg/mL (≈ 2740 µM)	–	–
CC(=O)Nc1ccc(C2=NNC(=O)CC2)cc1	–	0.2 mg/kg	–	1.09 µg/mL (≈ 4.71 µM)	453	–	1 µg/mL (≈ 4.32 µM)	1.69	–	–	–
CCC(Br)C(=O)Nc1ccc(C2=NNC(=O)CC2C)cc1 (stereo unspecified)	9.6	1.49 mg/kg	90.3	–	–	2.58 mg/kg	0.052 µg/mL (≈ 0.148 µM)	0.23	–	–	–
CCC(C)NCC(=O)Nc1ccc(C2=NNC(=O)CC2)cc1.Cl (stereo unspecified)	–	> 1 mg/kg	–	~21.5 µg/mL	~23	–	~21.5 µg/mL	<0.34	–	–	–
